According to ChEMBL document CHEMBL4513216, “Probing the Open Global Health Chemical Diversity Library for Multistage-Active Starting Points for Next-Generation Antimalarials” (ACS Infect Dis, 2020):

Experiment: Toxicity liver stage against HepG2, at 10uM
Assay type: cell-based
Parameters: test concentration 10 uM, cell line HepG2-A16-CD81EGFP
Settings: human, HepG2-A16-CD81EGFP cells; read-out: INHIBITION
How it was run: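 Uninfected HepG2-A16-CD81EGFP cells, 3 × 10^3 per well, 1536-well, plated on prespotted compound at 10 μM final, parasite-free screening media added to match infected plates; puromycin 10 μM positive, DMSO 0.5% negative; run in parallel with 48 h PbLuc assay at 37 °C, 5% CO2; viability by CellTiter-Glo luminescence, normalized to controls.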

Structure (SMILES) | cytotoxicity at 10 µM
COc1ccc(CN2CCn3cccc3C2C)cc1F (centres undefined) | -2.63%
NC(=O)c1nnn(-c2ccc(Cl)cc2)n1 | 8.99%
Cc1nn(C)c(N2CCCN(C)CC2)c1CNC(=O)CCC(C)C | -1.08%
N#Cc1c[nH]c(C(=O)N(Cc2ccc(O)cc2)CC2CC2)c1 | 11.5%
Cc1cc(C(=O)N2CCCC(c3nccn3C)C2)cc(S(N)(=O)=O)c1C (centres undefined) | 5.5%
Cc1noc(C2CCCN(C(=O)c3cc(-c4ccccc4)on3)C2)n1 (centres undefined) | -7.14%
COCc1nc(N(C)CCSc2ccccc2)c2cnn(C)c2n1 | 1.98%
CC(c1ccc(F)cc1F)N1CCN(Cc2nccn2C)CC1 (centres undefined) | -11.7%
O=C1NCC[C@]12CN(Cc1ccco1)C[C@H]2c1ccccc1 | -139%
CN(Cc1ccncc1)C1COC2(CCN(Cc3ccco3)CC2)C1 (centres undefined) | -77.9%
N#Cc1ccc(C(=O)N2CCOC[C@H](Oc3cnccn3)C2)cc1 | 5.88%
CNS(=O)(=O)c1cnccc1N1CCN(C(C)C)CC1 | -2.02%
COc1ccc(CC(=O)N2CCC(c3nnc4n3CCC4)CC2)cc1F | -1.65%
O=C1CCN(C(=O)c2csc(-c3ccc(C(F)(F)F)cc3)n2)CCN1 | -12.3%
COc1ccc([C@@H]2CN(C(=O)c3cscn3)C[C@H]2C(=O)O)cc1 | -18.2%
CCc1nnc(CNCC2CCCN2c2cccnn2)o1 (centres undefined) | -10.7%
COc1cccc(Cn2cccc(C#N)c2=O)c1 | 11.3%
Cc1nn(C)c(Oc2ccc(Cl)cc2)c1CN1CCOC(CN)C1 (centres undefined) | 8.85%
CCc1[nH]ncc1C(=O)N1CCCN(Cc2nccn2C(C)C)CC1 | -8.92%
Cn1cccc1C(=O)N1CCC2(CCCN2Cc2ccccc2)CC1 | 0.929%
CNC(=O)[C@@H]1COC[C@H]2CN(C(=O)c3ccc(C)c(F)c3)C[C@H]21 | 0.165%
C[C@]1(O)CN(Cc2ncc[nH]2)CC[C@@H]1Oc1cccc(F)c1 | -6.8%

Structure (SMILES) | cytotoxicity at 10 µM
Cc1ccc2nc(CN(Cc3ccc(C)o3)C(C)C)cc(=O)n2c1 | 5.6%
CN(Cc1ccoc1)C(=O)C1CCN(C(=O)C2CCCC2)CC1 | -7.77%
CC(=O)c1c(F)cccc1N1CCC(NS(=O)(=O)c2ccccc2)CC1 | 53.4%
Cc1ccc(C(=O)N2CCCC(Nc3ccc(F)cc3)C2)cc1 (centres undefined) | -3.53%
c1cc(NCc2ccncc2)nc(C2CCCNC2)c1 (centres undefined) | -1.83%
O=C([C@@H]1CC[C@@H]2[C@@H](CCN2Cc2cccs2)O1)N1CCCCO1 | -2.33%
COCc1cc(NCCc2ccc(S(N)(=O)=O)cc2)n2nccc2n1 | 6.45%
Cc1cc(CNCC2Cn3nnc(C)c3CO2)oc1C (centres undefined) | 6.65%
Cc1occc1CNC(=O)C1(C)CCCN1C(=O)c1ccccc1 (centres undefined) | -9.34%
Cc1ccc(N2CCC3(CCN(Cc4csc(C)n4)C3=O)C2)nn1 (centres undefined) | -111%
COc1ccc(C(C)N2CCC(NS(C)(=O)=O)CC2)cc1Cl (centres undefined) | -41.2%
COc1cc(N2C[C@H](C(=O)NCC3CC3)[C@@H]3CCO[C@@H]3C2)ncn1 | 2.87%
CC1=C[C@@H](CN2CCCC2)[C@H](C(C)C)C[C@H]1Cc1nnc(C)o1 | 2.47%
CCCn1nccc1C(=O)N1CCCC(C(=O)CCc2ccccc2)C1 (centres undefined) | -1.08%
Cn1cnnc1S(=O)(=O)C1CCN(S(=O)(=O)c2ccc(F)c(Cl)c2)CC1 | -7.2%
CCCc1nc(C(=O)N2C[C@H](CO)C[C@H](CN3CCOCC3)C2)cs1 | 3.79%
Cn1cccc1C(=O)NCc1cn2c(n1)CN(CC1CCOC1)CC2 (centres undefined) | -99.7%
OC1(CNc2ccccc2)CCNCC1 | -1.9%
CCc1nnc(C(C)N2CCCN(C(=O)Oc3ccccc3)CC2)o1 (centres undefined) | 2.79%
Fc1ccc(OCC2CCCO2)c(NCc2noc(C3CC3)n2)c1 (centres undefined) | 9.61%
Cc1nc(Nc2ccccn2)cc(C2CCCN2C2CCOCC2)n1 (centres undefined) | -18.1%
CCNC(=O)CN1CCCC(c2ccc(C(=O)O)cc2)C1 (centres undefined) | 8.57%
